Source: PubChem (several laboratories)
Shown are actives, neighbours in structure and some others; about 2.6% of the full set was active somewhere.
SENP6 inh: SENP6 protease inhibitors, primary screen, biochemical, luminescence, uHTS. 330,000 compounds, 1.8% hits. Sentrin-specific protease 6 (Homo sapiens), Q9GZR1. AID 2599, 2010. Recombinant SENP6 catalytic domain, aminoluciferin luminescence. inhibition, % at 10 µM;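 active means inhibition above about 50% at the single tested dose, limit read from the data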;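 further: plate controls were DMSO wells with enzyme for no effect and DMSO wells lacking enzyme for full effect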
Target sequence (Q9GZR1 628-1112 limits assumed): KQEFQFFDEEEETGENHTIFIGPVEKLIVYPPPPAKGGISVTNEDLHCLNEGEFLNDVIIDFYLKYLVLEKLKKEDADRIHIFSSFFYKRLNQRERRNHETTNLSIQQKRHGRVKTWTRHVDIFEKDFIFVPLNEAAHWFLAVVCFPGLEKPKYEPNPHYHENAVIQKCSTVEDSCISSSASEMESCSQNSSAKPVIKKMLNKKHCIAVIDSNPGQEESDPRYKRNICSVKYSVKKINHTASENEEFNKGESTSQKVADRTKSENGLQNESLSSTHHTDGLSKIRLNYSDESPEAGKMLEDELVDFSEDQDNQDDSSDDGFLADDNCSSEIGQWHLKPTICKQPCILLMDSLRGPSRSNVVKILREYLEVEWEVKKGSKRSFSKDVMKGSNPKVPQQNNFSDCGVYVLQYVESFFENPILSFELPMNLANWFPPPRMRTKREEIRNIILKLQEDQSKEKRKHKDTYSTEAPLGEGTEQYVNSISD
SENP8 block-1: human SENP8 protease inhibitors, primary screen, biochemical, fluorescence, Nedd8 protein substrate, uHTS; recombinant SENP8; inhibition, % at 20 µM; 360,000 compounds, 0.64% hits; in the data active means inhibition mostly above about 40%, no sharp cut-off; inactive means mostly below about 27%
SENP1 inh: human SENP1 catalytic domain inhibitors, primary screen, biochemical, FRET, uHTS. Sentrin-specific protease 1 (Homo sapiens), Q9P0U3. recombinant SENP1 catalytic domain, CyPet-SUMO1-YPet FRET cleavage. inhibition, % at 10 µM. 360,000 compounds, 0.21% hits. AID 624204, 2012;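 active means inhibition at least 30% at 10 µM, raw YFP signal under a set limit, fluorescence ratio 0.5 to 1.5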;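 further: 0% = enzyme with DMSO and 100% = no enzyme wells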
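Assay system: hSENP1 catalytic domain, recombinant. Amount: SENP1 enzyme, 20 pM final. Schedule: 50 min reaction, RT, dark. Technique: FRET, CFP and YFP emission. Control set: no-enzyme wells low, DMSO-plus-enzyme wells high control.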
SENP7 block: SENP7 protease inhibitors, primary screen, biochemical, luminescence, uHTS; inhibition, % at 5 µM; 330,000 compounds, 1.5% hits; AID 434973, 2010; recombinant SENP7, Z-RLRGG-aminoluciferin luminescence, 40 min;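 active means inhibition above about 50% at the single test dose, limit read from the data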;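 further: plate controls were DMSO with enzyme for no effect and no enzyme buffer wells for full effect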
SENP8 block-2: SENP8 protease inhibitors, primary screen, biochemical, luminescence | Sentrin-specific protease 8 (Homo sapiens), Q96LD8 | purified SENP8, Z-RLRGG-aminoluciferin cleavage | inhibition, % at 10 µM | AID 2540, 2010 | 330,000 compounds, 1.2% hits; in the data active means inhibition above about 50%
Platelet DG rel: inhibitors of platelet dense granule secretion, primary screen, cell-based, MLPCN, human platelets; AID 1663, 2009; 300,000 compounds, 0.22% hits; inhibition, %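 (compounds screened at 7.5 µM in platelet-rich plasma)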; human platelet-rich plasma, SFLLRN dense granule ATP release, luminescence;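 active means mean replicate score, as percent of positive control, at or above 50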
SENP8 confirm: SENP8 protease inhibitors, retest, confirmation, biochemical, luminescence, single concentration; AID 488912, 2010; Recombinant SENP8, Z-RLRGG-aminoluciferin luminescence, 60 min; shares compounds with SENP7 block; 6,200 compounds, 40% hits; inhibition, % at 12.5 µM;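 active means mean inhibition across replicates above about 50%, limit read from the data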
SENP6 conf: SENP6 protease inhibitors, confirmation, biochemical, luminescence, single concentration. shares compounds with SENP7 block. 6,200 compounds, 58% hits. AID 488915, 2010. recombinant SENP6, Z-RLRGG-aminoluciferin luminescence. inhibition, % at 12.5 µM
SENP7 conf: SENP7 protease inhibitors, retest, confirmation, biochemical, luminescence, single concentration | inhibition, % at 12.5 µM | shares compounds with SENP7 block | 6,200 compounds, 69% hits | recombinant SENP7, Z-RLRGG-aminoluciferin luminescence, 40 min | AID 488917, 2010
Casp3 SENP sel: caspase-3 protease inhibitors, confirmation, selectivity assay for SENP inhibitor project, biochemical, single concentration; shares compounds with SENP7 block; purified caspase-3, Z-DEVD-aminoluciferin luminescence, 60 min; inhibition, % at 12.5 µM; 6,200 compounds, 60% hits;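 active means mean inhibition above about 50%, limit read from the data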;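 further: plate controls were enzyme with DMSO for no effect and wells without caspase-3 for full effect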
Luc interf: counter-screen for SENP inhibitors: luminescence interference; shares compounds with SENP7 block; Pre-incubated SENP8/Z-RLRGG-aminoluciferin, luciferase luminescence interference; inhibition, % at 12.5 µM; 6,200 compounds, 39% hits; AID 488919;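 active means mean inhibition above about 50% when retested at one dose, limit read from the data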;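 further: plate controls were DMSO wells with completed reaction for no effect and substrate without enzyme for full effect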
An asterisk follows results filed as active; . = no result shown.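 How the source made its calls, unless noted: active means mean inhibition above about 50% in the one-dose retest (limit read from the data); inactive means the rest.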

SMILES	SENP6 inh	SENP8 block-1	SENP1 inh	SENP7 block	SENP8 block-2	Platelet DG rel	SENP8 confirm	SENP6 conf	SENP7 conf	Casp3 SENP sel	Luc interf
COC(=O)c1ccc(N/C(=N/S(=O)(=O)c2ccccc2)c2ccccc2)cc1	0	2	2	0	0	-6	.	.	.	.	.
c1ccc(Cn2nc(-c3ccccc3)nc2-c2ccccc2)cc1	62*	11	0	41	47	4	45	38	74*	29	17
CC(=O)N1CCc2cc(NC(=O)C3(C)CCN3Cc3ccccc3Cl)ccc21 (stereo not drawn)	.	5	-1	.	.	.	.	.	.	.	.
O=C(Nc1ccccc1)C(=O)Nc1cccnc1	76*	26	0	86*	69*	27	2	26	67*	73*	8
CCCOc1ccc(/C=N/Nc2ccccc2[N+](=O)[O-])c(O)c1	96*	38	2	99*	94*	34	58*	46	30	78*	8
CCOc1ccc(NC(=O)CN(C)S(=O)(=O)c2ccc(-c3ccc(=O)[nH]n3)s2)cc1	-17	16	-2	-7	2	19	.	.	.	.	.
CCc1nnc(NC(=O)CSc2nnc(-c3ccco3)n2CCOC)s1	-18	8	2	2	-4	7	.	.	.	.	.
CCOc1ccc(OCCn2nnc3ccccc3c2=O)cc1	69*	-5	-3	67*	58*	5	36	60*	89*	81*	50*
CC1=CCC(COC(=O)Nc2ccccc2)CC1 (stereo not drawn)	82*	6	2	89*	80*	14	86*	90*	99*	75*	81*
CC(=O)NC12CC3CC(C1)CC(C(=O)OCC(=O)NC(=O)c1cccn1C)(C3)C2	-8	19	1	-1	-2	4	.	.	.	.	.
O=C(c1sc2cc(Cl)ccc2c1Cl)N1CCN(CCc2ccccn2)CC1	-15	12	-1	-3	-7	5	.	.	.	.	.
O=c1oc(-c2ccccc2)nc2sc3c(c12)CCC3	91*	-72	-102	88*	20	-9	51*	50	40	64*	29
O=C(N/N=C/c1ccc(Cl)cc1Cl)c1cccc(F)c1	89*	20	1	88*	77*	3	-6	10	33	32	7
COc1cccc2sc3cc(C#Cc4ccccn4)ccc3c(=O)c12	17	-242	-33	-1	11	.	.	.	.	.	.
O=S(=O)(c1cc(O)ccc1O)c1cccc2c(S(=O)(=O)c3cc(O)ccc3O)cccc12	-19	12	3	0	8	0	.	.	.	.	.
CC(C)(C)CC(C)(C)NC(=S)Nc1ccc2nc(-c3ccccn3)c(-c3ccccn3)nc2c1	-2	-294	-19	4	2	2	.	.	.	.	.
O=C(/C=C/Nc1ccccc1C(F)(F)F)c1ccco1	77*	-27	-43	69*	54*	4	2	60*	87*	51*	44
COn1c(-c2ccccc2)nc2ccc(Cl)cc21	54*	-22	2	23	22	9	39	39	72*	39	44
O=c1c2c([nH]c3ccccc13)CCCCC2	82*	2	3	2	-6	-2	10	2	-4	-7	-8
